Test results taken from ChEMBL document CHEMBL1131609, “Syntheses and structure-activity relationships of novel retinoid X receptor agonists” (J Med Chem, 1998).
Active and inactive are the calls of the source. The calls are words filed in the database; no cut-off is given here.

Legend:
[1] = target: T1, Retinoic acid receptor beta (Homo sapiens) (UniProt P10826); test: Relative EC30 for human RAR-beta receptor as EC30(compound) divided by EC30(ATRA)
T1 sequence (whole entry): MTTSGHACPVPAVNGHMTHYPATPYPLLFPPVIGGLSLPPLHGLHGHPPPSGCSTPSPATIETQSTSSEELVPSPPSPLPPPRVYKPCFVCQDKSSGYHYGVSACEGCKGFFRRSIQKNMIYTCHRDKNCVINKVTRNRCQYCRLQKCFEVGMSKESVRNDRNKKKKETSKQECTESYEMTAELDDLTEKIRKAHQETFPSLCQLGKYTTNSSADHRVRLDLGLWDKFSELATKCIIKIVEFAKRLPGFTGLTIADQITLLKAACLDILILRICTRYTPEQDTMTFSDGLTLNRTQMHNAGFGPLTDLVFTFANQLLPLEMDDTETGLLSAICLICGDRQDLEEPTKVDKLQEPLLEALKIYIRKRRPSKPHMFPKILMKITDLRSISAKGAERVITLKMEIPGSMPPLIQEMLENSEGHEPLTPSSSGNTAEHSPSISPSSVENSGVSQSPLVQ

[2] = target: T2, Retinoic acid receptor alpha (Homo sapiens) (UniProt P10276); test: Percent maximal induction of human RAR-alpha receptor relative to ATRA; Inactive; format: functional
T2 sequence (whole entry): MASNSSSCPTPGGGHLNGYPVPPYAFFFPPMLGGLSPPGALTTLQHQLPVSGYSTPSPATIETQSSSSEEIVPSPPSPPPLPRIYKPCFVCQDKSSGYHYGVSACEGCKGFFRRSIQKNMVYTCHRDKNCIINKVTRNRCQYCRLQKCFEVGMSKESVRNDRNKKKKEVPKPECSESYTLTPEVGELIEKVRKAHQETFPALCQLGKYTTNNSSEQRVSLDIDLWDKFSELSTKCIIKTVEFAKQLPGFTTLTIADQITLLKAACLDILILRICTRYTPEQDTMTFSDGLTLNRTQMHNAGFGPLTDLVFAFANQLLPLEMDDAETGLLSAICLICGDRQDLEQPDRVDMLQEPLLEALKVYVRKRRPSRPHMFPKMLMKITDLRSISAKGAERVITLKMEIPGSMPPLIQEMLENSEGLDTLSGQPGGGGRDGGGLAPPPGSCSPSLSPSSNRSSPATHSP

[3] = target: T3, Retinoic acid receptor gamma (Homo sapiens) (UniProt P13631); test: Percent maximal induction of human RAR-gamma receptor relative to ATRA; Inactive; format: functional
T3 sequence (whole entry): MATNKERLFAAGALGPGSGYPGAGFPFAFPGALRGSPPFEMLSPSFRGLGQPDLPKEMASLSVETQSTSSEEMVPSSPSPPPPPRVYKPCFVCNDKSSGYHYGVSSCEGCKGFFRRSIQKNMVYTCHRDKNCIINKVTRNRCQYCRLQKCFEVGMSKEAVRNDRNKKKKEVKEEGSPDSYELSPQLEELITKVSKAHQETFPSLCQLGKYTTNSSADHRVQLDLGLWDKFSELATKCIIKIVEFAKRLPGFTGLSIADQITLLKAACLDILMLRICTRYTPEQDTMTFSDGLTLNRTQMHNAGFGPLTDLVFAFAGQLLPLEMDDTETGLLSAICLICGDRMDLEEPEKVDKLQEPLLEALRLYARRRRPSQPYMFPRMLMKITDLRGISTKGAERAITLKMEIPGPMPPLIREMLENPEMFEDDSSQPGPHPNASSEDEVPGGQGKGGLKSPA

[4] = target: T1, Retinoic acid receptor beta (Homo sapiens); test: Relative IC50 for human RAR-beta receptor IC50(compound) divided by IC50(ATRA)
Procedure, shortened: (§1)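 Competitive binding used nuclear extracts of BHK clones stably expressing human RAR-α, β or γ, selected in 250 nM methotrexate. Extracts were incubated with [³H]-ATRA (added as 10 nM solution) and unlabeled compound for 16 h at 4 °C. Free ligand was removed with charcoal/dextran, and the supernatant was counted. Nonspecific binding was taken as binding with 1000-fold excess unlabeled ligand. IC50 from logarithmic plots was divided by the IC50 of ATRA.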

[5] = target: T2, Retinoic acid receptor alpha (Homo sapiens); test: Relative IC50 for human RAR-alpha receptor as IC50(compound) divided by IC50(ATRA); procedure, shortened: as §1
[6] = target: T3, Retinoic acid receptor gamma (Homo sapiens); test: Relative IC50 for human RAR-gamma receptor as IC50(compound) divided by IC50(ATRA); procedure, shortened: as §1
[7] = target: T1, Retinoic acid receptor beta (Homo sapiens); test: Relative EC30 for human RAR-beta receptor as EC30(compound) divided EC30(ATRA); Inactive
[8] = target: T1, Retinoic acid receptor beta (Homo sapiens); test: Percent maximal induction of human RAR-beta receptor relative to ATRA; Inactive; format: functional
[9] = target: T2, Retinoic acid receptor alpha (Homo sapiens); test: Relative EC30 for human RAR-alpha receptor as EC30(compound) divided by EC30(ATRA); Inactive
[10] = target: T3, Retinoic acid receptor gamma (Homo sapiens); test: Relative EC30 for human RAR-gamma receptor as EC30(compound) divided by EC30(ATRA); Inactive
[11] = target: T3, Retinoic acid receptor gamma (Homo sapiens); test: Relative EC30 for human RAR-gamma receptor as EC30(compound) divided by EC30(ATRA); inactive

| SMILES | Relative EC30 [1] | Efficacy [2] | Efficacy [3] | Relative IC50 [4] | Relative IC50 [5] | Relative IC50 [6] | Relative EC30 [7] | Efficacy [8] | Relative EC30 [9] | Relative EC30 [10] | Relative EC30 [11] |
| --- | --- | --- | --- | --- | --- | --- | --- | --- | --- | --- | --- |
| CC\C(=C(F)/C=C/C(C)=C/C(=O)O)c1ccc2c(c1)CCCN2C(C)C | 1600 | inactive | inactive | – | – | – | – | – | – | – | – |
| CC(/C=C/C=C(\C)c1ccc2c(c1)CCCN2C(C)C)=C\C(=O)O | – | – | – | 432 | 372 | 187 | – | – | – | – | – |
| CCCC\C(=C(F)/C=C/C(C)=C/C(=O)O)c1ccc2c(c1)CCCN2C(C)C | – | inactive | inactive | – | – | – | inactive | inactive | inactive | inactive | – |
| CCC\C(=C(F)/C=C/C(C)=C/C(=O)O)c1ccc2c(c1)CCCN2C(C)C | – | inactive | inactive | – | – | – | – | – | inactive | – | inactive |
